# Published values pooled from the literature.
# Protocols differ between the studies behind these lines.
# Organism: Micrococcus luteus
SMILES,observed,technique,strain,concentration,time,quantity,result
O=C1NN=C(N=Cc2ccccc2O)C1=NNn1c(-c2ccccc2)nc2ccccc2c1=O,microbial growth,broth dilution,,,24 h,MIC,55.4 µM
CN[C@H](CC(C)C)C(=O)N[C@H]1C(=O)N[C@@H](CC(N)=O)C(=O)N[C@H]2C(=O)N[C@H]3C(=O)N[C@H](C(=O)N[C@H](C(=O)O)c4cc(O)cc(O)c4-c4cc3ccc4O)[C@H](O)c3ccc(c(Cl)c3)Oc3cc2cc(c3O[C@@H]2O[C@H](CO)[C@@H](O)[C@H](O)[C@H]2O[C@H]2C[C@](C)(N)[C@H](O)[C@H](C)O2)Oc2ccc(cc2Cl)[C@H]1O,microbial growth,broth dilution,ML01,,,MIC,0.13 µg/mL
CC1=NN(CNc2c(O)c(S(=O)(=O)O)cc3ccccc23)C(=O)C1=NNn1c(-c2ccccc2)nc2ccccc2c1=O,microbial growth,broth dilution,,,24 h,MIC,83.7 µM
CN[C@H](CC(C)C)C(=O)N[C@H]1C(=O)N[C@@H](CC(N)=O)C(=O)N[C@H]2C(=O)N[C@H]3C(=O)N[C@H](C(=O)N[C@H](C(=O)O)c4cc(O)cc(O)c4-c4cc3ccc4O)[C@H](O)c3ccc(c(Cl)c3)Oc3cc2cc(c3O[C@@H]2O[C@H](CO)[C@@H](O)[C@H](O)[C@H]2O[C@H]2C[C@](C)(N)[C@H](O)[C@H](C)O2)Oc2ccc(cc2Cl)[C@H]1O,microbial growth,broth dilution,ATCC10240,,,MIC,0.12 µg/mL
O=C(O)c1cn(C2CC2)c2cc(N3CCNCC3)c(F)cc2c1=O,microbial growth,disc diffusion,,100 µg/mL,24 h,inhibition zone,25 mm
O=C(O)CN1C(=O)/C(=C/c2ccc(-c3ccc(N(c4ccccc4)c4ccccc4)cc3)c3ccccc23)SC1=S,microbial killing,broth dilution,ATCC10240,,,MBC,62.5 µg/mL
CC1(C)S[C@@H]2[C@H](NC(=O)[C@H](N)c3ccccc3)C(=O)N2[C@H]1C(=O)O,microbial growth,agar dilution,ATCC10240,26.93 µM,,inhibition,100%
O=C1NN=C(N=Cc2ccc(O)c(O)c2)C1=NNn1c(-c2ccccc2)nc2ccccc2c1=O,microbial growth,broth dilution,,,24 h,MIC,53.5 µM
C/C=C(\C)c1cc(O)c(C)c(OC(=O)c2c(C)c(Cl)c(O)c(Cl)c2O)c1,microbial growth,broth dilution,ML01,,,MIC,4 µg/mL
